# Assays:
# [1] = Cytotoxicity against human MT4 cells after 5 days by MTT assay; assay type: cell-based
# Outline: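 Mock-infected MT-4 cells received culture medium in place of virus, at 6×10^5 cells/mL, run in parallel triplicate wells with serial 5-fold compound dilutions. After 5 days, MTT reduction was read at 540 and 690 nm, using the median OD of three wells. CC50 is the concentration lowering OD540 of the mock-infected control by 50%.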
# [2] = test system: Human immunodeficiency virus 1; test: Antiviral activity against wild type HIV1 3B infected in human MT4 cells assessed as inhibition of virus-induced cytopathogenicity after 5 days by MTT assay; assay type: functional, organism-based; settings: Human immunodeficiency virus 1, 3B, MT4, 120 h
# Outline: (§1)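 MT-4 cells in exponential growth were pelleted (5 min, 220 g) and resuspended at 6×10^5 cells/mL. They were infected at the start with 100-300 CCID50 of virus stock and exposed to serial 5-fold compound dilutions in triplicate wells. Viability was read by MTT at 540 and 690 nm after 5 days, using the median OD of three wells. EC50 is the concentration giving 50% protection from viral cytopathic effect.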
# [3] = Selectivity index, ratio of CC50 for human MT4 cells to IC50 for wild type HIV1 3B; assay type: functional
# [4] = test system: Human immunodeficiency virus 2; test: Antiviral activity against HIV2 ROD infected in human MT4 cells assessed as inhibition of virus-induced cytopathogenicity after 5 days by MTT assay; assay type: functional, organism-based; settings: Human immunodeficiency virus 2, ISOLATE ROD, MT4, 120 h; outline: as §1
# [5] = test system: Human immunodeficiency virus 1; test: Antiviral activity against HIV1 harboring reverse transcriptase K103N/Y181C mutant infected in human MT4 cells assessed as inhibition of virus-induced cytopathogenicity after 5 days by MTT assay; assay type: functional, organism-based; settings: Human immunodeficiency virus 1, MT4, 120 h
# Outline: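 MT-4 cells (6×10^5 cells/mL after spinning at 220 g for 5 min) infected with 100-300 CCID50 of the double RT mutant strain derived from wild-type LAI. Serial 5-fold compound dilutions tested in triplicate alongside mock-infected wells. Viability read by MTT at 540 and 690 nm on day 5, using the median OD of three wells. IC50 is the concentration giving 50% protection from viral cytopathic effect.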
# [6] = Ratio of compound selectivity index to zidovudine selectivity index for human MT4 cells
# [7] = test system: Human immunodeficiency virus 1; test: Ratio of zidovudine IC50 to compound IC50 for wild type HIV1 3B; assay type: functional
SMILES,CC50 at 120 h [1] [µM],IC50 [2] [µM],Ratio CC50/IC50 [3],IC50 [4] [µM],IC50 [5] [µM],ratio of compound SI to zidovudine SI [6],Ratio IC50 [7]
CC(C)Nc1cccnc1N1CCN(C(=O)c2cc3cc(NS(C)(=O)=O)ccc3[nH]2)CC1 [DELAVIRDINE],43.8,0.81,>54,–,–,–,–
CC(C)NC(c1ccc(C#N)cc1)c1ccnc(Nc2ccc(C#N)cc2)n1 (stereo not given),69.2,> 69.2,–,> 69.2,> 69.2,–,–
CNC(c1ccnc(Nc2ccc(C#N)cc2)n1)c1ccccc1Cl (stereo not given),36.1,0.063,571,> 6.09,> 36.1,–,–
N#C/C=C/c1ccc(C(NN)c2ccnc(Nc3ccc(C#N)cc3)n2)cc1 (stereo not given),186,0.00175,106367,5.05,5.33,7,4
CCNC(c1ccc(C#N)cc1)c1ccnc(Nc2ccc(C#N)cc2)n1 (stereo not given),158,21.1,7,> 158,> 158,–,–
Cc1cn([C@H]2C[C@H](N=[N+]=[N-])[C@@H](CO)O2)c(=O)[nH]c1=O [ZIDOVUDINE],> 93.5,0.0066,>14124,0.0017,0.0077,–,–
N#Cc1ccc(Nc2nccc(C(NN)c3ccc(C#N)cc3)n2)cc1 (stereo not given),40.2,0.234,172,2.92,5.95,–,–
CNC(c1ccc(C#N)cc1)c1ccnc(Nc2ccc(C#N)cc2)n1 (stereo not given),189,15.2,12,> 189,> 189,–,–
O=C1Nc2ccc(Cl)cc2[C@@](C#CC2CC2)(C(F)(F)F)O1 [EFAVIRENZ],–,0.0226,>280,–,0.16,–,–
N#Cc1ccc(Nc2nccc(C(NC3CC3)c3ccc(C#N)cc3)n2)cc1 (stereo not given),34.7,> 34.7,<1,> 34.7,> 34.7,–,–
Cc1ccnc2c1NC(=O)c1cccnc1N2C1CC1 [NEVIRAPINE],> 15,0.101,>148,–,0.9,–,–
CC(O)CNC(c1ccc(C#N)cc1)c1ccnc(Nc2ccc(C#N)cc2)n1 (stereo not given),> 65,23.9,>3,> 65,> 65,–,–
CCNC(c1ccnc(Nc2ccc(C#N)cc2)n1)c1ccccc1Cl (stereo not given),39.4,0.35,113,> 39.4,> 39.4,–,–
CCNC(c1ccc(/C=C/C#N)cc1)c1ccnc(Nc2ccc(C#N)cc2)n1 (stereo not given),37.3,0.192,194,> 37.3,> 37.3,–,–
Nc1ccn([C@@H]2CS[C@H](CO)O2)c(=O)n1 [LAMIVUDINE],> 87.2,3.89,>22,15.5,–,–,–
CC(C)NC(c1ccnc(Nc2ccc(C#N)cc2)n1)c1ccccc1Cl (stereo not given),35.5,0.04,879,> 35.5,> 35.5,–,–
CC(C)NC(c1ccc(/C=C/C#N)cc1)c1ccnc(Nc2ccc(C#N)cc2)n1 (stereo not given),32.3,0.08,405,> 32.3,> 32.3,–,–
CCCNC(c1ccc(C#N)cc1)c1ccnc(Nc2ccc(C#N)cc2)n1 (stereo not given),34.9,≥ 9.45,<=4,> 34.9,> 34.9,–,–
CCCNC(c1ccc(/C=C/C#N)cc1)c1ccnc(Nc2ccc(C#N)cc2)n1 (stereo not given),34,0.107,319,> 37.3,> 37.3,–,–
N#Cc1ccc(Nc2nccc(C(NC3CC3)c3ccccc3Cl)n2)cc1 (stereo not given),37.9,0.12,317,> 37.9,> 37.9,–,–
CCCNC(c1ccnc(Nc2ccc(C#N)cc2)n1)c1ccccc1Cl (stereo not given),68.5,0.048,1422,> 68.5,> 68.5,–,–
CC(O)CNC(c1ccnc(Nc2ccc(C#N)cc2)n1)c1ccccc1Cl (stereo not given),34.7,0.33,105,> 34.7,> 34.7,–,–
CNC(c1ccc(/C=C/C#N)cc1)c1ccnc(Nc2ccc(C#N)cc2)n1 (stereo not given),41.4,0.108,385,> 41.4,> 41.4,–,–
N#C/C=C/c1ccc(C(NC2CC2)c2ccnc(Nc3ccc(C#N)cc3)n2)cc1 (stereo not given),56.1,0.196,287,> 56.1,> 56.1,–,–

# — ChEMBL document CHEMBL3286160, “Design and synthesis of a new series of modified CH-diarylpyrimidines as drug-resistant HIV non-nucleoside reverse transcriptase inhibitors” (Eur J Med Chem, 2014)
